Measured values reported in ChEMBL document CHEMBL1139738, “Pyridine-3-propanoic acids: Discovery of dual PPARalpha/gamma agonists as antidiabetic agents” (Bioorg Med Chem Lett, 2006).

What was measured:
[1] = biological target: T1, Peroxisome proliferator-activated receptor alpha (Homo sapiens) (UniProt Q07869); test: Agonist activity at human PPAR alpha in a HepG2 cells by PPAR-GAL4 transactivation assay relative to GW-2331; type: functional, cell-based
T1 sequence (whole entry): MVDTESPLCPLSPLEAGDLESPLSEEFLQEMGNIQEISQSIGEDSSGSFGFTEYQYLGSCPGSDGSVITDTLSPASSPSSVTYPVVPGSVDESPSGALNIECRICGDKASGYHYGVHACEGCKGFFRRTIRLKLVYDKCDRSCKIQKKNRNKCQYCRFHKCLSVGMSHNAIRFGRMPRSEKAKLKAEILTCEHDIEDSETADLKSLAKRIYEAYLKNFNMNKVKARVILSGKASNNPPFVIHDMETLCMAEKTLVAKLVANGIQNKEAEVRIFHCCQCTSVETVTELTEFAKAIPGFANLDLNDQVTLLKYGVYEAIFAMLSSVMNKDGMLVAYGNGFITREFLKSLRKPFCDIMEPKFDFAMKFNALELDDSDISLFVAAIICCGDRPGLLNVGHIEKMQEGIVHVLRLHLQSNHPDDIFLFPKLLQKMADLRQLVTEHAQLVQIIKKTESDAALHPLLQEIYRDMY

[2] = biological target: T2, Peroxisome proliferator-activated receptor alpha (Homo sapiens, UniProt Q07869); test: Agonist activity at human PPAR alpha in a HepG2 cells by PPAR-GAL4 transactivation assay; type: functional, cell-based
T2 sequence (Q07869 whole entry): T1 sequence (whole entry)

[3] = biological target: T2, Peroxisome proliferator-activated receptor alpha; test: Displacement of radiolabeled GW-2331 from human PPAR alpha by SPA binding assay
[4] = biological target: T1, Peroxisome proliferator-activated receptor alpha (Homo sapiens); test: Displacement of radiolabeled GW-2331 from human PPAR alpha by SPA assay at 100 uM
In short: (§1)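 Scintillation proximity assay on human PPARα using radiolabelled GW2331 as the displaced ligand, following published procedures. Single-concentration lines report percent displacement at the stated test concentration; Ki was determined for compounds with a full curve.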

[5] = biological target: T3, Peroxisome proliferator-activated receptor gamma (Homo sapiens, UniProt P37231); test: Displacement of radiolabeled darglitazone from human PPAR gamma by SPA binding assay
T3 sequence (P37231 whole entry): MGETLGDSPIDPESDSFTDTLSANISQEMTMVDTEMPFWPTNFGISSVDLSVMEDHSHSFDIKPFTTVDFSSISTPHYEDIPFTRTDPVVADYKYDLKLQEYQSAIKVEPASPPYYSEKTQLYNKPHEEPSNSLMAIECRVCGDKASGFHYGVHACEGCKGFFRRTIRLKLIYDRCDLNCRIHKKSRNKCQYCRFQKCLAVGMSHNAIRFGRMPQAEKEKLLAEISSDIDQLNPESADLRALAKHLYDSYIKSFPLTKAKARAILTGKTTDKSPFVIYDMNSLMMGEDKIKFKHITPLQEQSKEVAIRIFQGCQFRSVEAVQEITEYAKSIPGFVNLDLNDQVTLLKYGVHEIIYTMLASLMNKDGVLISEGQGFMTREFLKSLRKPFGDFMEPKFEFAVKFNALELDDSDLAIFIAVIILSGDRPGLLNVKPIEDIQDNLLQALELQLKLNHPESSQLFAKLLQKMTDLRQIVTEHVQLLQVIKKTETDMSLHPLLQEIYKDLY

[6] = biological target: T3, Peroxisome proliferator-activated receptor gamma; test: Agonist activity at human PPAR gamma in a HepG2 cells by PPAR-GAL4 transactivation assay; type: functional, cell-based
Mus musculus [7] = test: Reduction of plasma glucose in orally dosed db/db mouse at 10 mg/kg after 8 days relative to control; type: functional; design: scale not given: the % may be the effect or the level left; details: route oral
In short: (§2)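 Male db/db mice, 7 weeks old, with lean controls, given vehicle or compound by oral gavage once daily for 8 days. Plasma glucose, triglycerides, hematocrit and body weight measured before dosing on day −1 and 2 h post-dose on day 8. Percent change is expressed versus vehicle control, with significance at p < 0.05.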

Mus musculus [8] = test: Reduction of plasma triglycerides in orally dosed db/db mouse at 1 mg/kg after 8 days relative to control; type: functional; design: scale not given: the % may be the effect or the level left; details: route oral; in short: as §2
Mus musculus [9] = test: Increase in body weight in orally dosed db/db mouse at 10 mg/kg in a 8 day study; type: functional; details: route oral; in short: as §2
Mus musculus [10] = test: Increase in body weight in orally dosed db/db mouse at 1 mg/kg after 8 days relative to control; type: functional; details: route oral; in short: as §2
[11] = Half life in orally dosed Sprague-Dawley rat; type: ADME, organism-based; details: in vivo, po
In short: (§3)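 Pharmacokinetics in male Sprague–Dawley rats given iv and oral doses. Outputs are iv clearance (mL/min/kg), oral half-life, dose-normalized oral AUC (h μg/mL) and oral bioavailability (%).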

[12] = Oral bioavailability in Sprague-Dawley rat; type: ADME, organism-based; details: in vivo; in short: as §3
Mus musculus [13] = test: Reduction of plasma glucose in orally dosed db/db mouse at 1 mg/kg after 8 days relative to control; type: functional; design: scale not given: the % may be the effect or the level left; details: route oral; in short: as §2
Mus musculus [14] = test: Reduction of hematocrit in orally dosed db/db mouse at 1 mg/kg after 8 days relative to control; type: functional; design: scale not given: the % may be the effect or the level left; details: route oral; in short: as §2
Mus musculus [15] = test: Reduction of hematocrit in orally dosed db/db mouse at 10 mg/kg after 8 days relative to control; type: functional; design: scale not given: the % may be the effect or the level left; details: route oral; in short: as §2
Mus musculus [16] = test: Reduction of plasma triglycerides in orally dosed db/db mouse at 10 mg/kg after 8 days relative to control; type: functional; design: scale not given: the % may be the effect or the level left; details: route oral; in short: as §2
[17] = Clearance in iv dosed Sprague-Dawley rat; type: ADME, organism-based; details: in vivo; in short: as §3
[18] = biological target: T4, Peroxisome proliferator-activated receptor gamma (Homo sapiens) (UniProt P37231); test: Displacement of radiolabeled darglitazone from human PPAR gamma at 100 uM by SPA assay
T4 sequence (whole entry): T3 sequence (P37231 whole entry)
In short: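 Scintillation proximity assay on human PPARγ using radiolabelled darglitazone as the displaced ligand, following published procedures. Single-concentration lines report percent displacement at the stated test concentration; Ki was determined for compounds with a full curve.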

[19] = biological target: T1, Peroxisome proliferator-activated receptor alpha (Homo sapiens); test: Displacement of radiolabeled GW-2331 from human PPAR alpha by SPA assay at 11 uM; in short: as §1
Mus musculus [20] = test: Increase in body weight in orally dosed db/db mouse at 0.03 mg/kg after 8 days relative to control; type: functional; details: route oral; in short: as §2
Mus musculus [21] = test: Reduction of plasma glucose in orally dosed db/db mouse at 0.03 mg/kg after 8 days relative to control; type: functional; design: scale not given: the % may be the effect or the level left; details: route oral; in short: as §2
Mus musculus [22] = test: Reduction of plasma triglycerides in orally dosed db/db mouse at 0.03 mg/kg after 8 days relative to control; type: functional; design: scale not given: the % may be the effect or the level left; details: route oral; in short: as §2
Mus musculus [23] = test: Reduction of hematocrit in orally dosed db/db mouse at 0.03 mg/kg after 8 days relative to control; type: functional; design: scale not given: the % may be the effect or the level left; details: route oral; in short: as §2

Row | %max [1] [%] | EC50 [2] [nM] | Ki [3] [nM] | Compound | also measured
1 | 81 | 8 | 100 | Cc1oc(-c2cccc(C(F)(F)F)c2)nc1CCOc1ccc(CC2(C(=O)O)CCCO2)cn1 (stereo not given) | –
2 | 143 | 11 | 21 | Cc1oc(-c2ccc(C(F)(F)F)cc2)nc1CCOc1ccc(CC2(C(=O)O)CCCO2)cn1 (stereo not given) | –
3 | – | – | – | Cc1oc(-c2ccccc2)nc1CCOc1ccc(CC2(C(=O)O)CCOC2)cn1 (stereo not given) | inhibition [4]: 33%; Ki [5]: 17000 nM
4 | 84 | 23 | 31 | Cc1ccc(-c2nc(CCOc3ccc(CC4(C(=O)O)CCCO4)cn3)c(C)o2)cc1 (stereo not given) | –
5 | 117 | 46 | 99 | Cc1oc(-c2cccc(Cl)c2)nc1CCOc1ccc(CC2(C(=O)O)CCCO2)cn1 (stereo not given) | –
6 | 112 | 534 | 6800 | Cc1oc(-c2ccccc2)nc1CCOc1ccc(CC(C)(C)C(=O)O)cn1 | –
7 | 92 | 770 | 880 | CCCC(Cc1ccc(OCCc2nc(-c3ccccc3)oc2C)nc1)C(=O)O (stereo not given) | –
8 | 106 | 150 | 1300 | CCC(Cc1ccc(OCCc2nc(-c3ccccc3)oc2C)nc1)C(=O)O (stereo not given) | –
9 | 64 | 4670 | 15100 | CCOC(CC)(Cc1ccc(OCCc2nc(-c3ccccc3)oc2C)nc1)C(=O)O (stereo not given) | EC50 [6]: 2810 nM; Ki [5]: 14400 nM
10 | 99 | 111 | 570 | CO[C@@](C)(Cc1ccc(OCCc2nc(-c3ccccc3)oc2C)nc1)C(=O)O | Activity (Mus musculus [7]): 106%; Activity (Mus musculus [8]): 177%; Activity (Mus musculus [9]): 16.8%; Activity (Mus musculus [10]): 13.2%; half-life [11]: 9.7 h; bioavailability [12]: 87%; Activity (Mus musculus [13]): 88%; Activity (Mus musculus [14]): 3.8%; Activity (Mus musculus [15]): 7.2%; Activity (Mus musculus [16]): 205%; clearance [17]: 2.2 mL/min/kg
11 | 96 | 33 | 43 | CCOC(Cc1ccc(OCCc2nc(-c3ccccc3)oc2C)nc1)C(=O)O (stereo not given) | –
12 | – | – | 9400 | Cc1oc(-c2ccccc2)nc1CCOc1ccc(CC(C(=O)O)C(C)(C)C)cn1 (stereo not given) | Ki [5]: 12000 nM
13 | 86 | 134 | 277 | Cc1cccc(-c2nc(CCOc3ccc(CC4(C(=O)O)CCCO4)cn3)c(C)o2)c1 (stereo not given) | –
14 | 96 | 486 | 65 | COc1ccc(-c2nc(CCOc3ccc(CC4(C(=O)O)CCCO4)cn3)c(C)o2)cc1 (stereo not given) | –
15 | 106 | 48 | 78 | Cc1oc(-c2ccccc2)nc1CCOc1ccc(CC2(C(=O)O)CCCO2)cn1 (stereo not given) | –
16 | 39 | 6150 | – | Cc1oc(-c2ccccc2)nc1CCOc1ccc(CC2(C(=O)O)CC2)cn1 | inhibition [4]: 44%
17 | 96 | 228 | 78 | Cc1oc(-c2ccccc2)nc1CCOc1ccc(CC2(C(=O)O)CCCCO2)cn1 (stereo not given) | –
18 | 93 | 287 | 3000 | Cc1oc(-c2ccccc2)nc1CCOc1ccc(CC(C)C(=O)O)cn1 (stereo not given) | –
19 | 104 | 90 | 215 | COc1cccc(-c2nc(CCOc3ccc(CC4(C(=O)O)CCCO4)cn3)c(C)o2)c1 (stereo not given) | –
20 | 87 | 10 | 14 | Cc1oc(-c2ccc(Cl)cc2)nc1CCOc1ccc(CC2(C(=O)O)CCCO2)cn1 (stereo not given) | –
21 | – | – | – | Cc1oc(-c2ccccc2)nc1CCOc1ccc(CC2(C(=O)O)CCOCC2)cn1 | Activity [18]: 32%; inhibition [19]: 2%
22 | 98 | 1720 | 430 | Cc1oc(-c2ccccc2)nc1CCOc1ccc(CC(CC(C)C)C(=O)O)cn1 (stereo not given) | EC50 [6]: 1650 nM; Ki [5]: 360 nM
23 | 106 | 144 | 330 | COC(C)(Cc1ccc(OCCc2nc(-c3ccccc3)oc2C)nc1)C(=O)O (stereo not given) | –
24 | 95 | 83 | 180 | COC(Cc1ccc(OCCc2nc(-c3ccccc3)oc2C)nc1)C(=O)O (stereo not given) | –
25 | 167 | 31 | 314 | Cc1oc(-c2ccc(C#N)cc2)nc1CCOc1ccc(CC2(C(=O)O)CCCO2)cn1 (stereo not given) | EC50 [6]: 28 nM; Ki [5]: 334 nM
26 | – | – | 8300 | Cc1oc(-c2ccccc2)nc1CCOc1ccc(CC2(C(=O)O)CCCCC2)cn1 | –
27 | 89 | 165 | 32 | Cc1oc(-c2ccccc2)nc1CCOc1ccc(C[C@]2(C(=O)O)CCCO2)cn1 | Activity (Mus musculus [20]): 11.7%; Activity (Mus musculus [8]): 147%; Activity (Mus musculus [10]): 15.7%; Activity (Mus musculus [21]): 37%; Activity (Mus musculus [22]): 67%; half-life [11]: 4.7 h; bioavailability [12]: 59%; Activity (Mus musculus [13]): 99%; Activity (Mus musculus [23]): 7.2%; Activity (Mus musculus [14]): 8.7%; clearance [17]: 2.5 mL/min/kg
28 | 100 | 133 | 13 | COC(Cc1ccc(OCCc2ccc(Oc3cccc(Cl)c3)cc2C)nc1)C(=O)O (stereo not given) | EC50 [6]: 50 nM; Ki [5]: 15 nM
29 | 93 | 426 | 4100 | Cc1oc(-c2ccccc2)nc1CCOc1ccc(CC(C(=O)O)C(C)C)cn1 (stereo not given) | –
30 | 6 | – | – | CN(CCOc1ccc(CC2SC(=O)NC2=O)cc1)c1ccccn1 (stereo not given) | –

Row | Compound | %max [1] [%] | EC50 [2] [nM] | Ki [3] [nM] | also measured
31 | Cc1oc(-c2ccccc2)nc1CCOc1ccc(CC2(C(=O)O)CCC2)cn1 | 94 | 238 | 633 | EC50 [6]: 125 nM; Ki [5]: 394 nM
32 | Cc1oc(-c2ccccc2)nc1CCCOc1ccc(CC2(C(=O)O)CCCO2)cn1 (stereo not given) | – | – | 1840 | Ki [5]: 810 nM
